According to ChEMBL document CHEMBL1926562, “Design, synthesis and biological activity of sphingosine kinase 2 selective inhibitors” (Bioorg Med Chem, 2012):
Active and inactive are the calls of the source. The calls are words filed in the database; no cut-off is given here.

Assays:
[1] = target: T1, Sphingosine kinase 2 (Homo sapiens) (UniProt Q9NRA0); assay: Inhibition of SphK2 in human U937 cells using FTY720 as substrate assessed as accumulation of FTY720 at 10 uM after 2 hrs by LC/MS analysis; type: cell-based; settings: U-937
T1 sequence (whole entry): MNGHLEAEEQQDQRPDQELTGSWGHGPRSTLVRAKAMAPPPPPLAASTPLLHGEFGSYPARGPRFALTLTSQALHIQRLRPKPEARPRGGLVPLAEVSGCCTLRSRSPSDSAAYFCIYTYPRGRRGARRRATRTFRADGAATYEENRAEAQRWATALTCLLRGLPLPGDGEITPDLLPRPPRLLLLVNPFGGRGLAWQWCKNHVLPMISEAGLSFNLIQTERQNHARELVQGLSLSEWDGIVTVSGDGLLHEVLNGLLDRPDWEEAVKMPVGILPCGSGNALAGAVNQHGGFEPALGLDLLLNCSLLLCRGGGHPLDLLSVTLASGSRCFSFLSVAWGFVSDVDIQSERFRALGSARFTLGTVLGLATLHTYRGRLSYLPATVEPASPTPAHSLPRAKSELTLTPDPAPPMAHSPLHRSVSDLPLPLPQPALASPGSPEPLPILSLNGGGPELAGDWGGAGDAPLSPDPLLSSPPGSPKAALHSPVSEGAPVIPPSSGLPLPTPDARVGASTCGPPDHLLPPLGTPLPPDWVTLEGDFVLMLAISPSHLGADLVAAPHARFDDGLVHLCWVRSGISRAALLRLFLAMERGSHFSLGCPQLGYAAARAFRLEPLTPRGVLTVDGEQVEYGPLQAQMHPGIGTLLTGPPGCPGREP
Summary of the method: (§1)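 Cultured U937 cells were given FTY720 plus 10 μM inhibitor for 2 h, then pelleted by centrifugation. FTY720 and FTY720-P in the cell pellet were measured by LC/MS (C18 reverse phase, water/methanol/formic acid gradient) and reported as moles per million cells. Values are means ± SD of three independent experiments, with significance by unpaired two-tailed t-test.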

[2] = target: T1, Sphingosine kinase 2 (Homo sapiens); assay: Inhibition of SphK2 in human U937 cells assessed as decrease in ERK phosphorylation after 16 hrs by Western blot analysis; type: cell-based; settings: U-937
Summary of the method: (§2)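 U937 cells were incubated with a range of inhibitor concentrations for 16 h, then washed with PBS and Dounce-lysed. Equal protein amounts were run on 10% SDS–PAGE and blotted to nitrocellulose. Blots were blocked in 5% milk/TBS-Tween, probed with antibodies to ERK, p-ERK, Akt, p-Akt and β-actin (1:1000, 1 h), then HRP anti-IgG (1:2000). PD098059 (10 μM) served as ERK-phosphorylation control.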

[3] = Selectivity ratio of Ki/Km for human SphK1 to Ki/Km for mouse SphK2
Summary of the method: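 Selectivity calculated as (Ki/Km)SphK1 divided by (Ki/Km)SphK2, with sphingosine Km taken as 10 μM for SphK1 and 5 μM for SphK2.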

Sphingosine kinase 1 [4] = target: T2, Sphingosine kinase 1 (Homo sapiens, UniProt Q9NYA1); assay: Inhibition of human SphK1 expressed in baculovirus infected Sf9 insect cells assessed as remaining activity using sphingosine and [gamma-(32)P]-ATP as substrate at 100 uM by scintillation proximity counting
Summary of the method: (§3)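 Enzyme source: supernatant (10,000×g) of homogenized Sf9 cells infected with recombinant virus for 72 h, 2-3 μg protein per reaction. Sphingosine substrate at 10 μM for SphK1 and 5 μM for SphK2. Initial screen used inhibitor at 100 μM, with some compounds at 10 μM. Read-out is percent of remaining kinase activity, averaged over three experiments.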

Sphingosine kinase 2 = target: T3, Sphingosine kinase 2 (Mus musculus, UniProt Q9JIA7); assay: Inhibition of mouse SphK2 expressed in baculovirus infected Sf9 insect cells using sphingosine and [gamma-(32)P]-ATP by scintillation proximity assay
T3 sequence (Q9JIA7 whole entry): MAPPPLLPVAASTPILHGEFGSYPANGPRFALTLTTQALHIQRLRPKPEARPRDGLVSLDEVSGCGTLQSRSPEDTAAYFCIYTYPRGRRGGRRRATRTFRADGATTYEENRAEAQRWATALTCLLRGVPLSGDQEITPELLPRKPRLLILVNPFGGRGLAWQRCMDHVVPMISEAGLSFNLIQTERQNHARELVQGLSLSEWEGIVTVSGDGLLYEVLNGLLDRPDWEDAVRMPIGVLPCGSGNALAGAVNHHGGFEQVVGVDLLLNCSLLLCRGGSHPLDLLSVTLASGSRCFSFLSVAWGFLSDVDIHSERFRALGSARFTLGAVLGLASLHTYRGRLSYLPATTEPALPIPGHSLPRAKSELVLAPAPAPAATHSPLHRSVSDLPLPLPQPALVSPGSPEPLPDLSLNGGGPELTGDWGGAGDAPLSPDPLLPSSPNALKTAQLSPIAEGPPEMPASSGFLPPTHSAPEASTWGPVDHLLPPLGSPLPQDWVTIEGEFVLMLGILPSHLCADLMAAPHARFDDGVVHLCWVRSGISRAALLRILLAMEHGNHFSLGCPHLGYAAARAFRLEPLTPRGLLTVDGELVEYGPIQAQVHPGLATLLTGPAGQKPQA

[5] = target: T1, Sphingosine kinase 2 (Homo sapiens); assay: Inhibition of SphK2 in human U937 cells using FTY720 as substrate assessed as decrease in phosphorylated FTY720 at 10 uM after 2 hrs by LC/MS analysis; type: cell-based; settings: U-937; summary of the method: as §1
Sphingosine kinase 1 [6] = target: T2, Sphingosine kinase 1; assay: Inhibition of human SphK1 expressed in baculovirus infected Sf9 insect cells using sphingosine and [gamma-(32)P]-ATP by scintillation proximity assay
Summary of the method: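 Ki calculated as Ki = [I]/(K′m/Km – 1), using a sphingosine Km of 10 μM for SphK1 and 5 μM for SphK2. Enzyme came from infected Sf9 cell extract (10,000×g supernatant, 2-3 μg protein).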

[7] = target: T1, Sphingosine kinase 2 (Homo sapiens); assay: Inhibition of SphK2 in human U937 cells assessed as change in S1P level by LC/MS analysis; type: cell-based; settings: U-937
Summary of the method: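 U937 cells were treated with inhibitor, and S1P levels were measured by LC/MS.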

[8] = target: T4, Sphingosine kinase 2 (Mus musculus) (UniProt Q9JIA7); assay: Inhibition of mouse SphK2 expressed in baculovirus infected Sf9 insect cells assessed as remaining activity using sphingosine and [gamma-(32)P]-ATP at 100 uM by scintillation proximity counting; summary of the method: as §3
T4 sequence (whole entry): T3 sequence (Q9JIA7 whole entry)

[9] = target: T1, Sphingosine kinase 2 (Homo sapiens); assay: Inhibition of SphK2 in human U937 cells assessed as decrease in Akt phosphorylation after 16 hrs by Western blot analysis; type: cell-based; settings: U-937; summary of the method: as §2

T2 sequence (Q9NYA1 whole entry): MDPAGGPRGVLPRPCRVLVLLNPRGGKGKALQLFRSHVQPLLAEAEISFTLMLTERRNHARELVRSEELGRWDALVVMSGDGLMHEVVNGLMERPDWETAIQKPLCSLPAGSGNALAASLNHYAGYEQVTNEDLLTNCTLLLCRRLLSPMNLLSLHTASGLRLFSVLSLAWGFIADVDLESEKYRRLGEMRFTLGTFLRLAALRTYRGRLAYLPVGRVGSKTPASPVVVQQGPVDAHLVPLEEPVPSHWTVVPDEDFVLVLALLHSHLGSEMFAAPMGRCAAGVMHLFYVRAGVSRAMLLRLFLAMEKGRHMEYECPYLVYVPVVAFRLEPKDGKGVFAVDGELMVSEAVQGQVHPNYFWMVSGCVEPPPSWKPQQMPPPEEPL

For CCCCCCCCc1ccc([C@H]2CC[C@H]([N+](C)(C)C)CC2)cc1, the inhibition [1] was “Active”, the inhibition [2] was “Dose-dependent effect” and the Selectivity ratio [3] was 3.75. For the same compound, the Activity (Sphingosine kinase 1 [4]) was 10.2%, the Ki (Sphingosine kinase 2) was 8 µM and the inhibition [5] was “Active”. The Ki (Sphingosine kinase 1 [6]) was 60 µM, the inhibition [7] was “inactive” and the Activity [8] was 4%. For the same compound, the inhibition [9] was “Dose-dependent effect”.
